Calls of active or inactive are those of the source. The calls are words filed in the database; no cut-off is given here.
Tests used:
[1] = Apparent permeability of the compound in MDCK2 cells; format: ADME, cell-based, Canis lupus familiaris, MDCK-II; conditions: dog, mdck
Summary of the method: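 Passive permeability (Papp, 10–6 cm/s) measured in low-efflux MDCKII cells.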

MDCK = test: Efflux ratio of permeability from basolateral to apical over apical to basolateral side in MDCK cells expressing human MDR1; conditions: dog
[2] = biological target: T1, Muscarinic acetylcholine receptor M2 (Homo sapiens) (UniProt P08172); test: Antagonist activity at muscarinic M2 receptor (unknown origin) expressed in CHO-K1 CHRM2 beta-arrestin cells assessed as inhibition of oxotremorine S-induced effect after 90 mins; format: cell-based
T1 sequence (whole entry): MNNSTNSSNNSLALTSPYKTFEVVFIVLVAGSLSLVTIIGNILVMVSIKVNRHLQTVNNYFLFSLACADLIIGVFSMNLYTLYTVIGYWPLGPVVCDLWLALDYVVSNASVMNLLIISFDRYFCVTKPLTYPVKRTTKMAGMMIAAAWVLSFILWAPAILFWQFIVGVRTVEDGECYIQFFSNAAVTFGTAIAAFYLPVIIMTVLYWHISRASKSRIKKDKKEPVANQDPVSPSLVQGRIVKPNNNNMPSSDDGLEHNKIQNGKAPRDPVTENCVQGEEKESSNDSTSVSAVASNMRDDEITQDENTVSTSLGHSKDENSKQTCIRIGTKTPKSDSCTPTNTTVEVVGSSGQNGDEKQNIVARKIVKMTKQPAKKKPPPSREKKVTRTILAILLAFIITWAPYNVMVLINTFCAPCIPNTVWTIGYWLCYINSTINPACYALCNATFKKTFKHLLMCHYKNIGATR
Summary of the method: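 Antagonist mode in a β-arrestin PathHunter format. Kb was determined in the presence of an EC80 concentration of the agonist oxotremorine.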

[3] = Apparent intrinsic clearance in human liver microsomes; format: ADME; conditions: read-out: CLH
Summary of the method: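 Apparent intrinsic clearance in human liver microsomes, expressed as mL/min/kg. Values are uncorrected for fraction unbound.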

Homo sapiens = species: Homo sapiens; test: Selectivity ratio of pKb for muscarinic M2 receptor (unknown origin) expressed in CHO-K1 CHRM2 beta-arrestin cells to Ki for human ghrelin receptor expressed; format: cell-based
Summary of the method: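 Ratio of the M2 Kb (β-arrestin PathHunter antagonist format, EC80 oxotremorine) over the human ghrelin receptor functional Ki (GTP-γ-S assay).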

[4] = biological target: T2, Growth hormone secretagogue receptor type 1 (Homo sapiens, UniProt Q92847); test: Inverse agonist activity at human ghrelin receptor expressed in HEK293 cells assessed as inhibition of ghrelin-induced europium-labeled GTP-gamma-S binding by DELFIA; format: cell-based
T2 sequence (Q92847 whole entry): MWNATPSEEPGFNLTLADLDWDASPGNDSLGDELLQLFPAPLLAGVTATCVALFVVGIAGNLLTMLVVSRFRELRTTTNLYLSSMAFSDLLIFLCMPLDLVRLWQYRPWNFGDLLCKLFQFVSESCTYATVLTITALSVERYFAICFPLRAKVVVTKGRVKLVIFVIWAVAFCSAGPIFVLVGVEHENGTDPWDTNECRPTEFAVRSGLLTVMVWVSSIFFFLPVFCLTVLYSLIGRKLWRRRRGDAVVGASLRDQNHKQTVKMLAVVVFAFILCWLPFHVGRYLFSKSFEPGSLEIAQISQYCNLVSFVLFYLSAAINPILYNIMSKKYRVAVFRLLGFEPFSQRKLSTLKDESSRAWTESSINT
Summary of the method: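 GTP-γ-S functional assay run in agonist/antagonist/inverse-agonist mode. Minimum percent effect is reported, with negative values denoting inverse agonism. Values are geometric means ± standard error of ≥3 measurements unless noted.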

[5] = biological target: T2, Growth hormone secretagogue receptor type 1; test: Displacement of [125I]ghrelin from human ghrelin receptor expressed in HEK293 cells after 8 hrs by scintillation proximity assay; format: cell-based
Summary of the method: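 Human ghrelin receptor binding measured by scintillation proximity assay. Values are geometric means of at least 3 measurements, unless noted otherwise.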

[6] = biological target: T3, D(4) dopamine receptor (Homo sapiens) (UniProt P21917); test: Activity at dopamine D4 receptor (unknown origin) at 10 uM
T3 sequence (whole entry): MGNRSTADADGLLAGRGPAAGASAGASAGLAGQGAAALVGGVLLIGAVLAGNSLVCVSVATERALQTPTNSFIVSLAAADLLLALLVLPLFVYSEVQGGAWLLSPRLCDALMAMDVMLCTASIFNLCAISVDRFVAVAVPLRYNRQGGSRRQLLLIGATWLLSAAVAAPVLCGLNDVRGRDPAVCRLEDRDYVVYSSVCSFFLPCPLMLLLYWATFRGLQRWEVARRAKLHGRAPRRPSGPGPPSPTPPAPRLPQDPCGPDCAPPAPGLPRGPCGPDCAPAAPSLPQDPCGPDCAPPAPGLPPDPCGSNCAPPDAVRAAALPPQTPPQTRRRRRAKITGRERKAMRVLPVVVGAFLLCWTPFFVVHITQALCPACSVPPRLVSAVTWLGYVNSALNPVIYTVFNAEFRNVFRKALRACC

[7] = biological target: T4, Alpha-2A adrenergic receptor (Homo sapiens) (UniProt P08913); test: Activity at adrenergic alpha2A receptor (unknown origin) at 10 uM
T4 sequence (whole entry): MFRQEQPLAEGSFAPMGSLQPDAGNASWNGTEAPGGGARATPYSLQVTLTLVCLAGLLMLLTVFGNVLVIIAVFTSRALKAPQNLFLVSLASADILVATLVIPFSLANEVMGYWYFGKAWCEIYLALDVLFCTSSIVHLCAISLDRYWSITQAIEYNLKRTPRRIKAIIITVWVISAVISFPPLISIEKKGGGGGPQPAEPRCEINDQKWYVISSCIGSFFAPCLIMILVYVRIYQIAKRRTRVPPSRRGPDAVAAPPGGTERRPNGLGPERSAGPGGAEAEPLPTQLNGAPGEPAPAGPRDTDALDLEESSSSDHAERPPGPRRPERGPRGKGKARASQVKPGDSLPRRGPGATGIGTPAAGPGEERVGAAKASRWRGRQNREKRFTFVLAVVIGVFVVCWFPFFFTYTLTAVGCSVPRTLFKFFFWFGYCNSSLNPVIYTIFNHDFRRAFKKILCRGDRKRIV

[8] = biological target: D(3) dopamine receptor (Homo sapiens) (UniProt P35462); test: Activity at dopamine D3 receptor (unknown origin) at 10 uM
D(3) dopamine receptor (Homo sapiens), sequence (P35462 whole entry): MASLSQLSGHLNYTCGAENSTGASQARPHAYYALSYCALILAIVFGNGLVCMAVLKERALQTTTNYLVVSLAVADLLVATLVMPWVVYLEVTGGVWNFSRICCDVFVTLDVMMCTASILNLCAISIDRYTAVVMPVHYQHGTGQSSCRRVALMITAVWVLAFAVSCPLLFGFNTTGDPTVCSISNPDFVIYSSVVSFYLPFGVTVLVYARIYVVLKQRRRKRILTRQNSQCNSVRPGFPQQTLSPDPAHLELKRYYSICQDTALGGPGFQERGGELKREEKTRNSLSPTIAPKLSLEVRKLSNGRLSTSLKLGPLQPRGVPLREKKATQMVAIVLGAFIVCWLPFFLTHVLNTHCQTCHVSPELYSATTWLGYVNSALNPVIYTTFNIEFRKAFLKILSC

[9] = biological target: Histamine H1 receptor (Homo sapiens) (UniProt P35367); test: Activity at histamine H1 receptor (unknown origin) at 10 uM
Histamine H1 receptor (Homo sapiens), sequence (P35367 whole entry): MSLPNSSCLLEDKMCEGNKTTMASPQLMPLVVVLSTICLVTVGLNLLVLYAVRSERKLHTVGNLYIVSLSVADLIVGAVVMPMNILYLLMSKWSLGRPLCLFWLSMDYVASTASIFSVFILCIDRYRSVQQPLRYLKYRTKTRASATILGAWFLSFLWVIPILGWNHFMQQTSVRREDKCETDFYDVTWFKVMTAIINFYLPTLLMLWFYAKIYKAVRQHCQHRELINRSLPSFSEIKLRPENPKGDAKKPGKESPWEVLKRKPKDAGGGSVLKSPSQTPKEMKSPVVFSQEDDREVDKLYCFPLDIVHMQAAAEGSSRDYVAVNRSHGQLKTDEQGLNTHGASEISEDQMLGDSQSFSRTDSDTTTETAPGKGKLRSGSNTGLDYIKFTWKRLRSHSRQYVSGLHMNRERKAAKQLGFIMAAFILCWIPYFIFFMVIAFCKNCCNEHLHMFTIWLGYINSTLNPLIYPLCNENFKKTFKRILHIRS

[10] = biological target: T5, Alpha-2C adrenergic receptor (Homo sapiens) (UniProt P18825); test: Activity at adrenergic alpha2C receptor (unknown origin) at 10 uM
T5 sequence (whole entry): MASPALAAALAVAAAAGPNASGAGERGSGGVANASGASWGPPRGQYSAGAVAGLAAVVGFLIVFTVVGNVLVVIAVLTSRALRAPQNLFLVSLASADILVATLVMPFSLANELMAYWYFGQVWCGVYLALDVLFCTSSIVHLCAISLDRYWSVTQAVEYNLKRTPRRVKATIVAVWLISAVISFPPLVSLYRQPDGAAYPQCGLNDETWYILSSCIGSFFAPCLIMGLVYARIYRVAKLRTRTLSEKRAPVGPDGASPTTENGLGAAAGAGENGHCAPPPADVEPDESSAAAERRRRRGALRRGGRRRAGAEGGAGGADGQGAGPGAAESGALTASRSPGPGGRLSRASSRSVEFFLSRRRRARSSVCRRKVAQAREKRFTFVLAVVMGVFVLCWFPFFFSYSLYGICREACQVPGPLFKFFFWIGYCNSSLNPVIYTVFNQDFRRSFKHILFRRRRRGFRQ

[11] = biological target: D(2) dopamine receptor (Homo sapiens) (UniProt P14416); test: Activity at dopamine D2S receptor (unknown origin) at 10 uM
D(2) dopamine receptor (Homo sapiens), sequence (P14416 whole entry): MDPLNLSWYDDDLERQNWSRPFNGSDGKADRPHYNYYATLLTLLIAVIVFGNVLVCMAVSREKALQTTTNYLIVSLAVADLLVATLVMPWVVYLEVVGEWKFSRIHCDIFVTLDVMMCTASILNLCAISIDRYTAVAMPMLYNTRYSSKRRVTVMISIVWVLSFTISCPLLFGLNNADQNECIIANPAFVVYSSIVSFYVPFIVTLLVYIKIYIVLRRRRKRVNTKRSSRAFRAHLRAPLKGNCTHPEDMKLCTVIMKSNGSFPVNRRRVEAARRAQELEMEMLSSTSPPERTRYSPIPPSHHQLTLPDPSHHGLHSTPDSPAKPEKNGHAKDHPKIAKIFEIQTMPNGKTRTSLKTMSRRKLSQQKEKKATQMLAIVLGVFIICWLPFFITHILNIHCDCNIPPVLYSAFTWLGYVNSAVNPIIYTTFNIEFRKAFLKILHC

[12] = Oral absorption in portal vein cannulated rat at 10 mg/kg, po; format: ADME, organism-based; set-up: dose 10 mg/kg, route oral; conditions: in vivo
[13] = biological target: T6, 5-hydroxytryptamine receptor 2B (Homo sapiens, UniProt P41595); test: Inhibition of 5HT2B receptor (unknown origin)
T6 sequence (P41595 whole entry): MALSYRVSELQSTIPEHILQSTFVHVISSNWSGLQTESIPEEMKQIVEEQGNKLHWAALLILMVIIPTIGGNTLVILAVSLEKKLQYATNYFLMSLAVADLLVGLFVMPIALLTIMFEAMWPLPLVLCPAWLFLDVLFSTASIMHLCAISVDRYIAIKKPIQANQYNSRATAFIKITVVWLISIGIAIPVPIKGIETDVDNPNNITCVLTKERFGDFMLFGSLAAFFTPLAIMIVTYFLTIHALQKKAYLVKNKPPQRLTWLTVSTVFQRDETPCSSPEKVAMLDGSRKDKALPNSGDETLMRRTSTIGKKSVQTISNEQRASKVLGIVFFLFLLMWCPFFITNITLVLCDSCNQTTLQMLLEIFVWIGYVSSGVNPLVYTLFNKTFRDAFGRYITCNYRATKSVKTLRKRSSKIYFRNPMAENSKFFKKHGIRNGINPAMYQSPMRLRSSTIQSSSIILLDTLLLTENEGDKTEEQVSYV

[14] = biological target: Voltage-gated inwardly rectifying potassium channel KCNH2 (Homo sapiens, UniProt Q12809); test: Inhibition of human ERG
Voltage-gated inwardly rectifying potassium channel KCNH2, sequence (Q12809 whole entry): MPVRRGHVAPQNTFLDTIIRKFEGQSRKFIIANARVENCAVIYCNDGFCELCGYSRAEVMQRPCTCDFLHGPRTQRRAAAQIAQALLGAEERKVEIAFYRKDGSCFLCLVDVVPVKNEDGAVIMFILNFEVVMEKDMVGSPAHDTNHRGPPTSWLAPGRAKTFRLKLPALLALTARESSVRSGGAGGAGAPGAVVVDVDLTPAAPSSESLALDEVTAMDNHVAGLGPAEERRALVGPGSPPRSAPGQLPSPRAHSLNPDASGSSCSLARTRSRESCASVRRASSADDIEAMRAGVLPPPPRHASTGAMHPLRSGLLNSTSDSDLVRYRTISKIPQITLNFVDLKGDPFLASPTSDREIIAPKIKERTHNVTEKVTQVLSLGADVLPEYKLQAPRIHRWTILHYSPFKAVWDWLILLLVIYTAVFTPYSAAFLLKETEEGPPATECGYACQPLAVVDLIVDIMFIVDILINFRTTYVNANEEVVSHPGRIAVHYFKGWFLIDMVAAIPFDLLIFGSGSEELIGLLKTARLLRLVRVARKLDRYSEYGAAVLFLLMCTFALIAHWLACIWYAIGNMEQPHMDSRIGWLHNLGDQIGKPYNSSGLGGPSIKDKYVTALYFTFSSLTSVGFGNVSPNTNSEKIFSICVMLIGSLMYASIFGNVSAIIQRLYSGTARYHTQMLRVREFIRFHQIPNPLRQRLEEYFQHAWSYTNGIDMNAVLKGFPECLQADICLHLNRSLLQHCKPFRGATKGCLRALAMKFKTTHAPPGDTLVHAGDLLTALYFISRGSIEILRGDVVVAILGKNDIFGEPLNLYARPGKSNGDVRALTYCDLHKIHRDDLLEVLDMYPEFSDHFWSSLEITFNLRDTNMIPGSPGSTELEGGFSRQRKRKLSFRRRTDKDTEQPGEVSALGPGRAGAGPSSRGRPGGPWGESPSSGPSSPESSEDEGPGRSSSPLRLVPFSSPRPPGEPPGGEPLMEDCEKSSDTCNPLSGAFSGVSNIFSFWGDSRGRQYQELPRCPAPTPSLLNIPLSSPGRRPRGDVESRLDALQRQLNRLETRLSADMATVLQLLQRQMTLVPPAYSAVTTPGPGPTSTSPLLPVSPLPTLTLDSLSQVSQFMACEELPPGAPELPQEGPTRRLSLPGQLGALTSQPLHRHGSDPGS

[15] = biological target: T6, 5-hydroxytryptamine receptor 2B; test: Antagonist activity at 5HT2B receptor (unknown origin)
[16] = biological target: T6, 5-hydroxytryptamine receptor 2B; test: Agonist activity at 5HT2B receptor (unknown origin)

Structure (SMILES) | Papp [1] [×10⁻⁶ cm/s] | Ratio (MDCK) | pKb [2] | CLint scaled [3] [mL/min/kg] | Ki [4] [nM] | Ratio (Homo sapiens) | further results
COc1ccc(CC(=O)N2CCC3(CC2)CN([C@@H]2CCc4cc(-c5ccncn5)ccc42)C3)nc1 | 15 | 5.4 | 6.08 | 82 |  |  | 
COc1ccc(CC(=O)N2CCC3(CC2)CN([C@@H]2CCc4cc(-c5ncc(C)cn5)ccc42)C3)nc1 |  |  | 5.86 |  | 85.1 |  | 
Cc1cn2cc(CC(=O)N3CCC4(CC3)CN([C@@H]3CCc5cc(-c6ccc(C(N)=O)nc6)ccc53)C4)nc2s1 |  | > 18.2 | 6.48 |  |  |  | 
COc1ccc(CC(=O)N2CCC3(CC2)CN([C@@H]2CCc4cc(-c5ncccn5)ccc42)C3)nc1 |  |  | 6.18 |  | 25.1 |  | 
COc1ccc(CC(=O)N2CCC3(CC2)CN([C@@H]2CCc4cc(-c5cc(C)ncn5)ccc42)C3)nc1 |  |  | 5.66 |  |  |  | 
Cc1cc(-c2ccc3c(c2)CC[C@H]3N2CC3(CCN(C(=O)Cc4cn5cc(C)sc5n4)CC3)C2)ncn1 [PF-5190457] | 5 | 7.2 | 5.71 | 21 | 6.61 | 266 | Fa [12]: 100%; IC50 [13]: 3700 nM; Ki [5]: 6.61 nM; IC50 [14]: 6900 nM; inhibition [15]: inactive; Activity [16]: inactive

The next lines start with results.

Papp [1] [×10⁻⁶ cm/s] | Ratio (MDCK) | pKb [2] | CLint scaled [3] [mL/min/kg] | Ki [4] [nM] | Structure (SMILES) | Ratio (Homo sapiens) | further results
10 | 3.7 | 6.09 | 17 | 50.1 | COc1ccc(CC(=O)N2CCC3(CC2)CN([C@@H]2CCc4cc(-c5nccc(C)n5)ccc42)C3)nc1 | 20 | 
11 | 5.4 | 6.41 | 18 | 6.61 | Cc1cn2cc(CC(=O)N3CCC4(CC3)CN([C@@H]3CCc5cc(-c6ncccn6)ccc53)C4)nc2s1 | 47 | Ki [5]: 4.57 nM
 |  | 5.94 |  |  | COc1ccc(CC(=O)N2CCC3(CC2)CN([C@@H]2CCc4cc(-c5ncccn5)ccc42)C3)cc1 |  | Activity [6]: Active; Activity [7]: Active; Activity [8]: Active; Activity [9]: Active; Activity [10]: Active; Activity [11]: Active
